Calls of active or inactive are those of the source. The calls are words filed in the database; no cut-off is given here.

Data set [1] relates to N2a. In words: Antiamyloidogenic activity in mouse N2A cells assessed as degradation of amyloid beta (1 to 42) level at 10 uM treated 24 hrs before amyloid beta (1 to 42) challenge measured after 8 hrs by MALDI/TOF analysis. It counts as functional, cell-based. The procedure, abridged: (§1)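 Wild-type N2a cells in DMEM with 0.2 % FBS, drug-treated after PBS wash; conditioned media collected (18 h per methods, 24 h per text), NaN₃ added, centrifuged, then mixed with Aβ1–40 + Aβ1–42 and incubated 8 h at 37 °C. Cell-free media served as control. Aβ measured by 4G8/6E10 immunoprecipitation and MALDI-TOF, normalized to Aβ1–43 spike and to media control; mean and s.d.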

The subject of data set [2] is N2a. Kind of data set: Antiamyloidogenic activity in mouse N2A cells assessed as degradation of amyloid beta (1 to 40) level at 10 uM treated 24 hrs before amyloid beta (1 to 40) challenge measured after 8 hrs by MALDI/TOF analysis. It counts as functional, cell-based. Summed up:
as §1

The subject of data set [3] is N2a. Kind of data set: Antiamyloidogenic activity in mouse N2A cells assessed as reduction of amyloid beta (1 to 42)/(1 to 40) ratio at 10 uM treated 24 hrs before amyloid beta (1 to 42)/(1 to 40) challenge measured after 8 hrs by MALDI/TOF analysis. It is filed as functional, cell-based. Summed up: as §1
A short description of data set [4]: Cytotoxicity against mouse RAW264.7 cells assessed as cell viability at 10 uM after 24 hrs by MTT assay relative to control. It counts as cell-based. The settings on record: read-out: Activity. Summed up: (§2)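 RAW 264.7 cells given 0.5 mg/ml MTT in medium for 4 h, washed with PBS; formazan dissolved in DMSO, shaken 30 min, absorbance read at 570 nm against a 630 nm reference. Viability expressed relative to DMSO control.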
For orientation: Tetrazolium dyes change colour on reduction, which living cells bring about.

Data set [5] deals with N2a. Kind of data set: Antiamyloidogenic activity in mouse N2A cells transfected with human APP Swedish mutant assessed as amyloid beta (1 to 42) level at 1 uM after 24 hrs by ELISA relative to control. On the technique in general: An ELISA detects its analyte on a solid surface through an enzyme-linked reagent.
Data set [6] relates to RAW264.7. In words: Antiinflammatory activity against mouse RAW264.7 cells assessed as LPS-induced nitrate production at 10 uM treated 30 mins before LPS challenge measured after 24 hrs by Griess reagent method relative to control. In general terms: Griess reagent forms a coloured azo dye with nitrite.
Data set [7] has as its system N2a. In words: Antiamyloidogenic activity in mouse N2A cells transfected with human APP Swedish mutant assessed as increase of amyloid beta (1 to 40) level at 200 uM after 24 hrs by ELISA. It is filed as functional, cell-based.
In data set [8] the test system is N2a. In words: Antiamyloidogenic activity in mouse N2A cells transfected with human APP Swedish mutant assessed as increase of amyloid beta (1 to 42) level at 200 uM after 24 hrs by ELISA. It is filed as functional, cell-based.
In data set [9] the test system is N2a. Kind of data set: Antiamyloidogenic activity in mouse N2A cells transfected with human APP Swedish mutant assessed as increase of amyloid beta (1 to 42)/(1 to 40) ratio at 200 uM after 24 hrs by ELISA. It counts as functional, cell-based.
For data set [10], the system named is N2a. Kind of data set: Antiamyloidogenic activity in mouse N2A cells transfected with human APP Swedish mutant assessed as increase of amyloid beta (1 to 42) level at 200 uM after 24 hrs by ELISA relative to control. It is filed as functional.
Data set [11] relates to N2a. In words: Antiamyloidogenic activity in mouse N2A cells transfected with human APP Swedish mutant assessed as effect on amyloid beta (1 to 37) level at 200 uM after 24 hrs by ELISA. It counts as functional, cell-based.
The test system of data set [12] is N2a. In words: Antiamyloidogenic activity in mouse N2A cells transfected with human APP Swedish mutant assessed as effect on amyloid beta (1 to 38) level at 200 uM after 24 hrs by ELISA. It is filed as functional, cell-based.
Data set [13] relates to N2a. Kind of data set: Antiamyloidogenic activity in mouse N2A cells assessed as degradation of amyloid beta (1 to 42) level at 100 uM treated 24 hrs before amyloid beta (1 to 42) challenge measured after 8 hrs by MALDI/TOF analysis. It counts as functional, cell-based. The procedure, abridged:
(§3)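 Wild-type N2a cells were plated at 100 × 10⁴ cells/well, PBS-washed, and drug-treated in DMEM with 0.2 % FBS. Conditioned medium was collected after 24 h per the legend (18 h per the methods), given NaN₃, spun at 10,000 g, added to an Aβ1–40 + Aβ1–42 mixture, and incubated 8 h at 37 °C. Samples were then given protease inhibitors, spiked with Aβ1–43, and analysed by 4G8/6E10 IP-MALDI-TOF. Values were normalised to cell-free media control; mean and s.d.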

In data set [14] the test system is N2a. In words: Antiamyloidogenic activity in mouse N2A cells assessed as degradation of amyloid beta (1 to 40) level at 100 uM treated 24 hrs before amyloid beta (1 to 40) challenge measured after 8 hrs by MALDI/TOF analysis. It is filed as functional, cell-based. The procedure, abridged: as §3
For data set [15], the system named is N2a. In words: Antiamyloidogenic activity in mouse N2A cells assessed as reduction of amyloid beta (1 to 42)/(1 to 40) ratio at 100 uM treated 24 hrs before amyloid beta (1 to 42)/(1 to 40) challenge measured after 8 hrs by MALDI/TOF analysis. It counts as functional, cell-based. Summed up: as §3
Data set [16] can be described thus: Cytotoxicity against mouse RAW264.7 cells assessed as cell viability at 100 uM after 24 hrs by MTT assay relative to control. It is filed as cell-based. The settings on record: read-out: Activity. The procedure, abridged: as §2
The test system of data set [17] is N2a. In words: Antiamyloidogenic activity in mouse N2A cells transfected with human APP Swedish mutant assessed as reduction of amyloid beta (1 to 42) level at 100 uM after 24 hrs by ELISA. It is filed as functional, cell-based.
Data set [18] concerns N2a. In words: Antiamyloidogenic activity in mouse N2A cells transfected with human APP Swedish mutant assessed as increase of amyloid beta (1 to 37) level at 100 uM after 24 hrs by ELISA. It counts as functional, cell-based.
The subject of data set [19] is RAW264.7. Kind of data set: Antiinflammatory activity against mouse RAW264.7 cells assessed as LPS-induced nitrate production at 100 uM treated 30 mins before LPS challenge measured after 24 hrs by Griess reagent method relative to control.
Data set [20] can be described thus: Ratio of drug level in brain to plasma in C57BL/6 mouse at 10 mg/kg, ip after 30 mins. The settings on record: read-out: BPR. It is filed as ADME, organism-based. Also noted: dose 10 mg/kg, route intraperitoneal. The procedure, abridged:
(§4)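 Male C57BL/6 mice (25 g) dosed i.p. with 10 mg/kg in DMSO/H₂O 1:1, sacrificed at 30 or 120 min. Brain extracted by methanol homogenization and plasma by acetonitrile, then C18 LC-MS/MS with MRM m/z 361→200 in positive mode. Quantified against a 4–500 ng/mL standard curve; N=4, mean and s.e.m.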

Data set [21] can be described thus: Ratio of drug level in brain to plasma in C57BL/6 mouse at 10 mg/kg, ip after 120 mins. It is filed as ADME, organism-based. Also noted: dose 10 mg/kg, route intraperitoneal. The settings on record: read-out: BPR. Summed up: as §4
Data set [22] has as its system N2a. Kind of data set: Antiamyloidogenic activity in mouse N2A cells transfected with human APP Swedish mutant assessed as increase of amyloid beta (1 to 42) level at 100 uM after 24 hrs by ELISA. It is filed as functional, cell-based.
Data set [23] relates to N2a. In words: Antiamyloidogenic activity in mouse N2A cells transfected with human APP Swedish mutant assessed as increase of amyloid beta (1 to 42)/(1 to 40) ratio at 100 uM after 24 hrs by ELISA. It counts as functional, cell-based.
Data set [24] relates to N2a. In words: Antiamyloidogenic activity in mouse N2A cells assessed as degradation of amyloid beta (1 to 42) level at 1 uM treated 24 hrs before amyloid beta (1 to 42) challenge measured after 8 hrs by MALDI/TOF analysis. It is filed as functional, cell-based. Summed up: as §1
Data set [25] has as its system N2a. In words: Antiamyloidogenic activity in mouse N2A cells assessed as degradation of amyloid beta (1 to 40) level at 1 uM treated 24 hrs before amyloid beta (1 to 40) challenge measured after 8 hrs by MALDI/TOF analysis. It counts as functional, cell-based. The procedure, abridged:
as §1

Data set [26] concerns N2a. Kind of data set: Antiamyloidogenic activity in mouse N2A cells assessed as reduction of amyloid beta (1 to 42)/(1 to 40) ratio at 1 uM treated 24 hrs before amyloid beta (1 to 42)/(1 to 40) challenge measured after 8 hrs by MALDI/TOF analysis. It counts as functional, cell-based. The procedure, abridged:
as §1

In data set [27] the test system is N2a. Kind of data set: Antiamyloidogenic activity in mouse N2A cells transfected with human APP Swedish mutant assessed as increase of amyloid beta (1 to 40) level at 100 uM after 24 hrs by ELISA. It counts as functional, cell-based.
For data set [28], the system named is N2a. Kind of data set: Antiamyloidogenic activity in mouse N2A cells transfected with human APP Swedish mutant assessed as amyloid beta (1 to 42) level at 100 uM after 24 hrs by ELISA relative to control.

`CSc1ccc(/C=C2/C=C(CC(=O)O)c3cc(F)ccc32)cc1`: the result with N2a [1], in the data set on N2a [2] and in the data set on N2a [3] was Active. Besides, the viability at 24 h, 10 µM in data set [4] was 100%. In addition, the level, % of control at 1 µM in the data set with N2a [5] was 80.8%. In addition, the level, % of control at 10 µM in the data set with RAW264.7 [6] was found to be 47.5%.

On to `CC(C)OC(=O)C(C)(C)Oc1ccc(C(=O)c2ccc(Cl)cc2)cc1` [FENOFIBRATE], for which the result with N2a [7], in the data set on N2a [8], in the data set with N2a [9], in the data set with N2a [11] and in the data set with N2a [12] was Active. Also, the “fold change (FC)” value in the data set with N2a [10] turned out to be 3.

Take `CC(C(=O)O)c1ccc(-c2ccccc2)c(F)c1` (configuration not stated) [FLURBIPROFEN]: the result in the data set with N2a [13], in the data set on N2a [14], in the data set on N2a [15] and with N2a [18] was Active. Besides, the viability at 24 h, 100 µM in data set [16] came to 10.9%. In addition, the inhibition result in the data set on N2a [17] was “Active”. In addition, the level, % of control at 1 µM in the data set with N2a [5] came out at 86.6%. In addition, the level, % of control at 10 µM in the data set with RAW264.7 [6] was determined as 80.7%. Also, the level, % of control at 100 µM in the data set with RAW264.7 [19] came out at 69.1%.

Take `CC(C(=O)NCCCCO[N+](=O)[O-])c1ccc(-c2ccccc2)c(F)c1` (configuration not stated): in [20], the Kp at 0.5 h came to 37. Also, in [21], the Kp at 2 h came out at 13.

With `CC(C(=O)OCCCCO[N+](=O)[O-])c1ccc(-c2ccccc2)c(F)c1` (configuration not stated), the outcome with N2a [22], in the data set with N2a [23], in the data set with N2a [24], with N2a [25], in the data set with N2a [26] and in the data set with N2a [27] was Active. Besides, the viability at 24 h, 100 µM in [16] worked out at 108%. In addition, the level, % of control at 100 µM in the data set with RAW264.7 [19] was 49.8%.

Consider `COc1ccc2c(c1)c(CC(=O)O)c(C)n2C(=O)c1ccc(Cl)cc1` [INDOMETHACIN], for which, in data set [4], the viability at 24 h, 10 µM turned out to be 98.7%. In addition, in [16], the viability at 24 h, 100 µM worked out at 92%. Besides, in the data set with N2a [5], the level, % of control at 1 µM came to 108%. The level, % of control at 100 µM in the data set on N2a [28] worked out at 76.7%; in the data set on RAW264.7 [19] it was 39.8%. Further, the level, % of control at 10 µM in the data set with RAW264.7 [6] is 70.9%.

Values taken from ChEMBL document CHEMBL1765072, “Inhibition of amyloidogenesis by nonsteroidal anti-inflammatory drugs and their hybrid nitrates” (J Med Chem, 2011).
